Converted amounts (≈) assume the structure as drawn.
Legend:
Assay type in all cases: functional
[1] = tested on: Staphylococcus aureus; test: Antimicrobial activity against panton-valentine leukocidin-negative community-acquired methicillin-resistant Staphylococcus aureus 481 after 14 passages with daptomycin measured after 10 antibiotic-free subculture by multi-step resistance selection technique
How it was run: (§1)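 Mutants from multistep daily serial passage in subinhibitory drug were then subcultured daily 10 times on antibiotic-free medium. MIC was redetermined after these subcultures to assess stability. Clone identity was checked by pulsed-field gel electrophoresis.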

[2] = tested on: Staphylococcus aureus; test: Antimicrobial activity against panton-valentine leukocidin-negative community-acquired methicillin-resistant Staphylococcus aureus 481 after 14 passages by multi-step resistance selection technique
How it was run: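 Multistep selection by daily serial passage of each strain in subinhibitory drug concentrations for the stated number of passages. Mutant MIC was then determined. Identity of mutants and parents was confirmed by pulsed-field gel electrophoresis.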

[3] = tested on: Staphylococcus aureus; test: Antimicrobial activity against vancomycin-intermediate Staphylococcus aureus 555 Hershey after 14 passages with CG400549 measured after 10 antibiotic-free subculture by multi-step resistance selection technique
How it was run: (§2)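 Multistep-selected mutants (daily passage at subinhibitory drug levels) then subcultured 10 times daily on antibiotic-free medium; MIC redetermined afterwards and compared with the MIC recorded at the end of selection; clone identity to parent checked by pulsed-field gel electrophoresis.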

[4] = tested on: Staphylococcus aureus; test: Antimicrobial activity against panton-valentine leukocidin-negative community-acquired methicillin-resistant Staphylococcus aureus 481 after 37 passages with Linezolid measured after 10 antibiotic-free subculture by multi-step resistance selection technique; how it was run: as §1
[5] = tested on: Staphylococcus aureus; test: Antimicrobial activity against methicillin-resistant vancomycin-intermediate Staphylococcus aureus 555 after single-step resistance selection by agar dilution CLSI method
How it was run: (§3)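 Single-step selection on drug-containing agar across 10 strains (2 MSSA, 8 MRSA, including VRSA and VISA). Colonies arising on confluent background growth were retested by CLSI agar dilution MIC. Resistance was defined as an MIC more than 4× the parent MIC.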

[6] = tested on: Staphylococcus aureus; test: Antimicrobial activity against methicillin-susceptible Staphylococcus aureus 540 by agar dilution CLSI method
How it was run: (§4)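 CLSI agar dilution MIC against S. aureus clinical isolates. Calcium was added to the medium for daptomycin testing. Vancomycin plates were read after a full 24-h incubation.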

[7] = tested on: Staphylococcus aureus; test: Antimicrobial activity against methicillin-resistant Staphylococcus aureus 547 after 48 passages with Linezolid measured after 10 antibiotic-free subculture by multi-step resistance selection technique; how it was run: as §1
[8] = tested on: Staphylococcus aureus; test: Antimicrobial activity against panton-valentine leukocidin-positive community-acquired methicillin-resistant Staphylococcus aureus 490 after 14 passages with daptomycin measured after 10 antibiotic-free subculture by multi-step resistance selection technique; how it was run: as §2
[9] = tested on: Staphylococcus aureus; test: Antimicrobial activity against vancomycin-resistant Staphylococcus aureus 509 Michigan after 18 passages with quinupristin-dalfopristin measured after 10 antibiotic-free subculture by multi-step resistance selection technique; how it was run: as §2
[10] = tested on: Staphylococcus aureus; test: Antimicrobial activity against panton-valentine leukocidin-positive community-acquired methicillin-resistant Staphylococcus aureus 490 after 17 passages with CG400549 measured after 10 antibiotic-free subculture by multi-step resistance selection technique; how it was run: as §2
[11] = tested on: Staphylococcus aureus; test: Antimicrobial activity against vancomycin-resistant Staphylococcus aureus 509 Michigan after 20 passages with daptomycin measured after 10 antibiotic-free subculture by multi-step resistance selection technique; how it was run: as §2
[12] = tested on: Staphylococcus aureus; test: Antimicrobial activity against methicillin-resistant Staphylococcus aureus 547 after 14 passages with CG400549 measured after 10 antibiotic-free subculture by multi-step resistance selection technique; how it was run: as §1
[13] = tested on: Staphylococcus aureus; test: Antimicrobial activity against methicillin-susceptible Staphylococcus aureus 540 after 36 passages with Linezolid measured after 10 antibiotic-free subculture by multi-step resistance selection technique; how it was run: as §1
[14] = tested on: Staphylococcus aureus; test: Antimicrobial activity against panton-valentine leukocidin-positive community-acquired methicillin-resistant Staphylococcus aureus 490 after 23 passages with quinupristin-dalfopristin measured after 10 antibiotic-free subculture by multi-step resistance selection technique; how it was run: as §2
[15] = tested on: Staphylococcus aureus; test: Antimicrobial activity against methicillin-resistant Staphylococcus aureus 547 by agar dilution CLSI method; how it was run: as §4
[16] = tested on: Staphylococcus aureus; test: Antimicrobial activity against panton-valentine leukocidin-negative community-acquired methicillin-resistant Staphylococcus aureus 481 after 16 passages with quinupristin-dalfopristin measured after 10 antibiotic-free subculture by multi-step resistance selection technique; how it was run: as §1
[17] = tested on: Staphylococcus aureus; test: Antimicrobial activity against methicillin-susceptible Staphylococcus aureus 543 after 14 passages with CG400549 measured after 10 antibiotic-free subculture by multi-step resistance selection technique; how it was run: as §1
[18] = tested on: Staphylococcus aureus; test: Antimicrobial activity against vancomycin-resistant Staphylococcus aureus 509 Michigan after 14 passages with CG400549 measured after 10 antibiotic-free subculture by multi-step resistance selection technique; how it was run: as §2
[19] = tested on: Staphylococcus aureus; test: Antimicrobial activity against methicillin-susceptible Staphylococcus aureus 543 by agar dilution CLSI method; how it was run: as §4
[20] = tested on: Staphylococcus aureus; test: Antimicrobial activity against vancomycin-resistant Staphylococcus aureus 509 Michigan by agar dilution CLSI method
How it was run: (§5)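 Agar dilution MIC per CLSI methodology; calcium supplemented for daptomycin testing; vancomycin plates read after a full 24-h incubation.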

[21] = tested on: Staphylococcus aureus; test: Antimicrobial activity against methicillin-susceptible Staphylococcus aureus 543 after single-step resistance selection by agar dilution CLSI method; how it was run: as §3
[22] = tested on: Staphylococcus aureus; test: Antimicrobial activity against panton-valentine leukocidin-positive community-acquired methicillin-resistant Staphylococcus aureus 490 after 22 passages with Linezolid measured after 10 antibiotic-free subculture by multi-step resistance selection technique; how it was run: as §2
[23] = tested on: Staphylococcus aureus; test: Antimicrobial activity against vancomycin-intermediate Staphylococcus aureus 504 after 16 passages with quinupristin-dalfopristin measured after 10 times antibiotic-free subculture by multi-step resistance selection technique; how it was run: as §2
[24] = tested on: Staphylococcus aureus; test: Antimicrobial activity against methicillin-susceptible Staphylococcus aureus by agar dilution CLSI method; how it was run: as §4
[25] = tested on: Staphylococcus aureus; test: Antimicrobial activity against methicillin-susceptible Staphylococcus aureus 540 after 14 passages with CG400549 measured after 10 antibiotic-free subculture by multi-step resistance selection technique; how it was run: as §1
[26] = tested on: Staphylococcus aureus; test: Antimicrobial activity against methicillin-resistant Staphylococcus aureus by agar dilution CLSI method; how it was run: as §4
[27] = tested on: Staphylococcus aureus; test: Antimicrobial activity against methicillin and vancomycin-resistant Staphylococcus aureus 510 after single-step resistance selection by agar dilution CLSI method; how it was run: as §3
[28] = tested on: Staphylococcus aureus; test: Antimicrobial activity against vancomycin-resistant Staphylococcus aureus 510 Hershey after 14 passages with CG400549 measured after 10 antibiotic-free subculture by multi-step resistance selection technique; how it was run: as §2
[29] = tested on: Staphylococcus aureus; test: Antimicrobial activity against panton-valentine leukocidin-positive community-acquired methicillin-resistant Staphylococcus aureus 490 by agar dilution CLSI method; how it was run: as §5
[30] = tested on: Staphylococcus aureus; test: Antimicrobial activity against methicillin-susceptible Staphylococcus aureus 543 after 17 passages with daptomycin measured after 10 antibiotic-free subculture by multi-step resistance selection technique; how it was run: as §1
[31] = tested on: Staphylococcus aureus; test: Antimicrobial activity against methicillin-susceptible Staphylococcus aureus 540 after 24 passages with daptomycin measured after 10 antibiotic-free subculture by multi-step resistance selection technique; how it was run: as §1
[32] = tested on: Staphylococcus aureus; test: Antimicrobial activity against vancomycin-resistant Staphylococcus aureus 510 Hershey after 18 passages with daptomycin measured after 10 antibiotic-free subculture by multi-step resistance selection technique; how it was run: as §2
[33] = tested on: Staphylococcus aureus; test: Antimicrobial activity against methicillin-susceptible Staphylococcus aureus 543 after 15 passages with Linezolid measured after 10 antibiotic-free subculture by multi-step resistance selection technique; how it was run: as §1
[34] = tested on: Staphylococcus aureus; test: Antimicrobial activity against methicillin-resistant Staphylococcus aureus 525 after single-step resistance selection by agar dilution CLSI method; how it was run: as §3
[35] = tested on: Staphylococcus aureus; test: Antimicrobial activity against vancomycin-intermediate Staphylococcus aureus 555 Hershey after 20 passages with quinupristin-dalfopristin measured after 10 antibiotic-free subculture by multi-step resistance selection technique; how it was run: as §2

| Structure (SMILES) | MIC [1] [mg/L] | MIC [2] [mg/L] | MIC [3] [mg/L] | MIC [4] [mg/L] | MIC [5] [mg/L] | MIC [6] [mg/L] | MIC [7] [mg/L] | MIC [8] [mg/L] | MIC [9] [mg/L] | MIC [10] [mg/L] | MIC [11] [mg/L] | MIC [12] [mg/L] | MIC [13] [mg/L] | MIC [14] [mg/L] | MIC [15] [mg/L] | MIC [16] [mg/L] | MIC [17] [mg/L] | MIC [18] [mg/L] | MIC [19] [mg/L] | MIC [20] [mg/L] | further results |
| --- | --- | --- | --- | --- | --- | --- | --- | --- | --- | --- | --- | --- | --- | --- | --- | --- | --- | --- | --- | --- | --- |
| CCCCCCCCCC(=O)N[C@@H](Cc1c[nH]c2ccccc12)C(=O)N[C@H](CC(N)=O)C(=O)N[C@@H](CC(=O)O)C(=O)N[C@@H]1C(=O)NCC(=O)N[C@@H](CCCN)C(=O)N[C@@H](CC(=O)O)C(=O)N[C@H](C)C(=O)N[C@@H](CC(=O)O)C(=O)NCC(=O)N[C@H](CO)C(=O)N[C@@H]([C@H](C)CC(=O)O)C(=O)N[C@@H](CC(=O)c2ccccc2N)C(=O)O[C@@H]1C | 8 (≈ 4.94 µM) | 8 (≈ 4.94 µM) | 8 (≈ 4.94 µM) | 1 (≈ 0.617 µM) | 0.5 (≈ 0.309 µM) | 1 (≈ 0.617 µM) | 2 (≈ 1.23 µM) | 4 (≈ 2.47 µM) | 1 (≈ 0.617 µM) | 1 (≈ 0.617 µM) | 4 (≈ 2.47 µM) | 1 (≈ 0.617 µM) | 2 (≈ 1.23 µM) | 1 (≈ 0.617 µM) | 1 (≈ 0.617 µM) | 1 (≈ 0.617 µM) | 1 (≈ 0.617 µM) | 1 (≈ 0.617 µM) | 1 (≈ 0.617 µM) | 1 (≈ 0.617 µM) | MIC [21]: 0.5 mg/L (≈ 0.309 µM); MIC [22]: 1 mg/L (≈ 0.617 µM); MIC [23]: 2 mg/L (≈ 1.23 µM); MIC50 [24]: 1 mg/L (≈ 0.617 µM); MIC90 [24]: 1 mg/L (≈ 0.617 µM); MIC [25]: 1 mg/L (≈ 0.617 µM); MIC50 [26]: 0.5 mg/L (≈ 0.309 µM); MIC90 [26]: 0.5 mg/L (≈ 0.309 µM); MIC [27]: 0.5 mg/L (≈ 0.309 µM); MIC [28]: 1 mg/L (≈ 0.617 µM); MIC [29]: 1 mg/L (≈ 0.617 µM); MIC [30]: 4 mg/L (≈ 2.47 µM); MIC [31]: 2 mg/L (≈ 1.23 µM); MIC [32]: 4 mg/L (≈ 2.47 µM); MIC [33]: 2 mg/L (≈ 1.23 µM); MIC [34]: 0.5 mg/L (≈ 0.309 µM); MIC [35]: 2 mg/L (≈ 1.23 µM) |
| Cc1c(N)cccc1Cn1ccc(OCCc2cccs2)cc1=O [CG-400549] | 0.25 (≈ 0.734 µM) | 2 (≈ 5.87 µM) | 2 (≈ 5.87 µM) | 0.125 (≈ 0.367 µM) | 0.125 (≈ 0.367 µM) | 0.125 (≈ 0.367 µM) | 0.125 (≈ 0.367 µM) | 0.25 (≈ 0.734 µM) | 1 (≈ 2.94 µM) | 8 (≈ 23.5 µM) | 1 (≈ 2.94 µM) | 8 (≈ 23.5 µM) | 0.125 (≈ 0.367 µM) | 0.125 (≈ 0.367 µM) | 0.125 (≈ 0.367 µM) | 0.25 (≈ 0.734 µM) | 8 (≈ 23.5 µM) | > 64 | 0.125 (≈ 0.367 µM) | 1 (≈ 2.94 µM) | MIC [21]: 0.125 mg/L (≈ 0.367 µM); MIC [22]: 0.25 mg/L (≈ 0.734 µM); MIC [23]: 0.5 mg/L (≈ 1.47 µM); MIC50 [24]: 0.25 mg/L (≈ 0.734 µM); MIC90 [24]: 0.25 mg/L (≈ 0.734 µM); MIC [25]: 4 mg/L (≈ 11.7 µM); MIC50 [26]: 0.25 mg/L (≈ 0.734 µM); MIC90 [26]: 0.25 mg/L (≈ 0.734 µM); MIC [27]: 0.125 mg/L (≈ 0.367 µM); MIC [28]: 4 mg/L (≈ 11.7 µM); MIC [29]: 0.25 mg/L (≈ 0.734 µM); MIC [30]: 0.125 mg/L (≈ 0.367 µM); MIC [31]: 0.125 mg/L (≈ 0.367 µM); MIC [32]: 0.125 mg/L (≈ 0.367 µM); MIC [33]: 0.125 mg/L (≈ 0.367 µM); MIC [34]: 0.125 mg/L (≈ 0.367 µM); MIC [35]: 0.25 mg/L (≈ 0.734 µM) |

— ChEMBL document CHEMBL1137665, “Antistaphylococcal activity of CG400549, a new experimental FabI inhibitor, compared with that of other agents” (2007)
